Data published in ChEMBL document CHEMBL1125052, “Synthesis and in vitro LTD4 antagonist activity of bicyclic and monocyclic cyclopentylurethane and cyclopentylacetamide N-arylsulfonyl amides” (J Med Chem, 1990).

system: not listed separately; assay: Partition coefficient (logP); assay type: physicochemical; conditions: octanol/water

SMILES	logP
c1ccc2[nH]nnc2c1 [BENZOTRIAZOLE]	1.34
c1ccc2sccc2c1 [BENZOTHIOPHENE]	3.09
Cn1ccc2ccccc21	2.72
c1ccc2[nH]cnc2c1 [BENZIMIDAZOLE]	1.2
c1ccc2[nH]ncc2c1 [INDAZOLE]	1.82

biological target: T1, Cysteinyl leukotriene receptor 1 (Cavia porcellus) (UniProt Q2NNR5); assay: Negative logarithm of molar dissociation constant on guinea pig trachea at Cysteinyl leukotriene D4 receptor, when LTE4 is used as agonist; assay type: functional; conditions: not given
T1 sequence (whole entry): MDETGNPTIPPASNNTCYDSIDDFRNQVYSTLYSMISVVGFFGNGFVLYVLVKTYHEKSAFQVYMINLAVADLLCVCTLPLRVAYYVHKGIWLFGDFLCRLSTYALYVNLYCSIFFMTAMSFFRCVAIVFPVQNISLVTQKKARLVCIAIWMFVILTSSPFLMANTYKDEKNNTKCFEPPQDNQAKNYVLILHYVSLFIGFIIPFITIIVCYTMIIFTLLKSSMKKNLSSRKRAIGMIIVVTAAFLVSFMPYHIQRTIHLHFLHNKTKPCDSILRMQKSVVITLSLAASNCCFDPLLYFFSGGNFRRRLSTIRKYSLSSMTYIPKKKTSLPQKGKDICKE
Outline: (§1)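 Guinea pig tracheal spirals, each trachea split into two sections for paired experiments, in 10-mL baths of modified Krebs' buffer at 37 °C gassed with 95% O2/5% CO2. Resting tension was 2 g, with 60 min stabilization. Responses were expressed relative to carbachol (30 μM). Test compound was preincubated 30 min before cumulative LTE4 log-increment curves; paired controls received vehicle. EC50 was obtained by linear regression and KB = [antagonist]/(dose ratio − 1).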

pKB	SMILES
9.1	COc1cc(C(=O)NS(=O)(=O)c2ccccc2)ccc1CN1CCOc2ccc(NC(=O)CC3CCCC3)cc21
9.6	COc1cc(C(=O)NS(=O)(=O)c2ccccc2Cl)ccc1Cc1csc2ccc(NC(=O)CC3CCCC3)cc12
9.2	COc1cc(C(=O)NS(=O)(=O)c2ccccc2)ccc1Cn1cnc2ccc(NC(=O)OC3CCCC3)cc21
9.02	COc1cc(C(=O)NS(=O)(=O)c2ccccc2)ccc1CN1CCOc2ccc(NC(=O)OC3CCCC3)cc21
9.86	COc1cc(C(=O)NS(=O)(=O)c2ccccc2)ccc1Cn1nnc2ccc(NC(=O)CC3CCCC3)cc21
9.25	COc1cc(C(=O)NS(=O)(=O)c2ccccc2C)ccc1Cc1csc2ccc(NC(=O)CC3CCCC3)cc12
9.07	CNc1ccc(NC(=O)OC2CCCC2)cc1C(=O)Cc1ccc(C(=O)NS(=O)(=O)c2ccccc2C)cc1OC
9.22	COc1cc(C(=O)NS(=O)(=O)c2ccccc2)ccc1Cn1cnc2ccc(NC(=O)CC3CCCC3)cc21
9.11	COc1cc(C(=O)NS(=O)(=O)c2ccccc2)ccc1CN1CCc2ccc(NC(=O)CC3CCCC3)cc21

More lines, now with the values behind:

SMILES	pKB
COc1cc(C(=O)NS(=O)(=O)c2ccccc2)ccc1Cc1csc2ccc(NC(=O)OC3CCCC3)cc12	9.31
COc1cc(C(=O)NS(=O)(=O)c2ccccc2)ccc1COc1cccc(NC(=O)OC2CCCC2)c1	7.14

biological target: T1, Cysteinyl leukotriene receptor 1 (Cavia porcellus); assay: Negative logarithm of molar dissociation constant on guinea pig trachea at LTD4 receptor, when LTE4 is used as agonist; assay type: functional; conditions: not given; outline: as §1

pKB	SMILES
9.68	COc1cc(C(=O)NS(=O)(=O)c2ccccc2C)ccc1CN1CCOc2ccc(NC(=O)CC3CCCC3)cc21
10.3	COc1cc(C(=O)NS(=O)(=O)c2ccccc2)ccc1Cc1nn(C)c2ccc(NC(=O)OC3CCCC3)cc12

system: not listed separately; assay: Antagonist activity was determined; assay type: functional; conditions: not given; outline: as §1

SMILES	pA2
COc1cc(C(=O)NS(=O)(=O)c2ccccc2)ccc1Cn1ncc2ccc(NC(=O)OC3CCCC3)cc21 [ICI-198615]	10.1
